Measurements: ChEMBL document CHEMBL1255347, “Multiclonal outbreak of Klebsiella pneumoniae producing extended-spectrum beta-lactamase CTX-M-2 and novel variant CTX-M-59 in a neonatal intensive care unit in Brazil” (2008)
Values after ≈ are worked out from the molar mass of the structure shown.

tested on: Klebsiella pneumoniae; test: Antimicrobial activity against CTX-M-2 producing Klebsiella pneumoniae with PFGE pulsotype A by Etest; format: functional; details: not given
In short: (§1)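 Clinical K. pneumoniae isolates from a neonatal ICU outbreak near São Paulo were typed by XbaI PFGE using Tenover criteria. Cultures were grown in LB broth at 37°C. Etest MICs followed the manufacturer's instructions, with cefotaxime and ceftazidime each tested with and without clavulanic acid.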

**Q.** With GENTAMICIN as the compound, how does the MIC read?
**A.** > 256 µg/mL

tested on: Klebsiella pneumoniae; test: Antimicrobial activity against CTX-M-2 producing Klebsiella pneumoniae with PFGE pulsotype B by Etest; format: functional; details: not given; in short: as §1

**Q.** How did the MIC turn out when CO/N=C(\C(=O)N[C@@H]1C(=O)N2C(C(=O)[O-])=C(C[N+]3(C)CCCC3)CS[C@H]12)c1csc(N)n1 was run?
**A.** 128 µg/mL (≈ 266 µM)

**Q.** For GENTAMICIN, which MIC is on record?
**A.** > 256 µg/mL

tested on: Klebsiella pneumoniae; test: Antimicrobial activity against CTX-M-59 producing Klebsiella pneumoniae with PFGE pulsotype C by Etest; format: functional; details: not given

**Q.** For CO/N=C(\C(=O)N[C@@H]1C(=O)N2C(C(=O)[O-])=C(C[N+]3(C)CCCC3)CS[C@H]12)c1csc(N)n1, which MIC is on record?
**A.** 256 µg/mL (≈ 533 µM)

**Q.** How did the MIC turn out when GENTAMICIN was run?
**A.** > 256 µg/mL

tested on: Klebsiella pneumoniae; test: Antimicrobial activity against SHV-5 producing Klebsiella pneumoniae with PFGE pulsotype D by Etest; format: functional; details: not given; in short: as §1

**Q.** How did the MIC turn out when CO/N=C(\C(=O)N[C@@H]1C(=O)N2C(C(=O)[O-])=C(C[N+]3(C)CCCC3)CS[C@H]12)c1csc(N)n1 was run?
**A.** 4 µg/mL (≈ 8.32 µM)

**Q.** GENTAMICIN was tested. Which MIC did it give?
**A.** 24 µg/mL

tested on: Klebsiella pneumoniae; test: Antimicrobial activity against CTX-M-59 producing Klebsiella pneumoniae with PFGE pulsotype E by Etest; format: functional; details: not given

**Q.** How did the MIC turn out when GENTAMICIN was run?
**A.** > 256 µg/mL

tested on: Klebsiella pneumoniae; test: Antimicrobial activity against CTX-M-2 producing Klebsiella pneumoniae with PFGE pulsotype F by Etest; format: functional; details: not given

**Q.** For CO/N=C(\C(=O)N[C@@H]1C(=O)N2C(C(=O)[O-])=C(C[N+]3(C)CCCC3)CS[C@H]12)c1csc(N)n1, which MIC is on record?
**A.** > 256 µg/mL

**Q.** With GENTAMICIN as the compound, how does the MIC read?
**A.** > 256 µg/mL

tested on: Klebsiella pneumoniae; test: Antimicrobial activity against CTX-M-59 producing Klebsiella pneumoniae with PFGE pulsotype G by Etest; format: functional; details: not given; in short: as §1

**Q.** Which MIC does the source give for CO/N=C(\C(=O)N[C@@H]1C(=O)N2C(C(=O)[O-])=C(C[N+]3(C)CCCC3)CS[C@H]12)c1csc(N)n1 here?
**A.** 32 µg/mL (≈ 66.6 µM)

**Q.** With GENTAMICIN as the compound, how does the MIC read?
**A.** > 256 µg/mL

tested on: Klebsiella pneumoniae; test: Antimicrobial activity against CTX-M-2 producing Klebsiella pneumoniae with PFGE pulsotype H by Etest; format: functional; details: not given; in short: as §1

**Q.** For CO/N=C(\C(=O)N[C@@H]1C(=O)N2C(C(=O)[O-])=C(C[N+]3(C)CCCC3)CS[C@H]12)c1csc(N)n1, which MIC is on record?
**A.** > 256 µg/mL

**Q.** With GENTAMICIN as the compound, how does the MIC read?
**A.** > 256 µg/mL

tested on: Klebsiella pneumoniae; test: Antimicrobial activity against CTX-M-2 producing Klebsiella pneumoniae with PFGE pulsotype I by Etest; format: functional; details: not given

**Q.** With CO/N=C(\C(=O)N[C@@H]1C(=O)N2C(C(=O)[O-])=C(C[N+]3(C)CCCC3)CS[C@H]12)c1csc(N)n1 as the compound, how does the MIC read?
**A.** 256 µg/mL (≈ 533 µM)

**Q.** GENTAMICIN was tested. Which MIC did it give?
**A.** 256 µg/mL

tested on: Klebsiella pneumoniae; test: Antimicrobial activity against CTX-M-2 producing Klebsiella pneumoniae with PFGE pulsotype J by Etest; format: functional; details: not given

**Q.** CO/N=C(\C(=O)N[C@@H]1C(=O)N2C(C(=O)[O-])=C(C[N+]3(C)CCCC3)CS[C@H]12)c1csc(N)n1 was tested. Which MIC did it give?
**A.** 12 µg/mL (≈ 25 µM)

tested on: Escherichia coli; test: Antimicrobial activity against Escherichia coli str. K-12 substr. DH10B harboring plasmid CTX-M-2; format: functional; details: K-12 DH10B
In short: (§2)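 blaCTX-M PCR products were cut with XbaI/BamHI and cloned into pBC-SK(−), then electroporated into E. coli DH10B. Transformants were selected on LB agar with ampicillin 50 μg/ml and chloramphenicol 30 μg/ml, and sequences were confirmed. These clones were used for β-lactam MICs, with and without clavulanic acid.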

**Q.** With CO/N=C(\C(=O)N[C@@H]1C(=O)N2C(C(=O)[O-])=C(C[N+]3(C)CCCC3)CS[C@H]12)c1csc(N)n1 as the compound, how does the MIC read?
**A.** 4 µg/mL (≈ 8.32 µM)

tested on: Escherichia coli; test: Antimicrobial activity against Escherichia coli str. K-12 substr. DH10B harboring plasmid CTX-M-59; format: functional; details: K-12 DH10B; in short: as §2

**Q.** For CO/N=C(\C(=O)N[C@@H]1C(=O)N2C(C(=O)[O-])=C(C[N+]3(C)CCCC3)CS[C@H]12)c1csc(N)n1, which MIC is on record?
**A.** 4 µg/mL (≈ 8.32 µM)

tested on: Klebsiella pneumoniae; test: Antimicrobial activity against CTX-M-2 and TEM-1 producing Klebsiella pneumoniae transconjugants/transformants with PFGE pulsotype A by Etest; format: functional; details: not given
In short: (§3)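 The recipient was E. coli XL1-Blue Rifr NAr. Plasmids moved by broth mating, with transconjugants selected on LB agar containing ampicillin, rifampin and nalidixic acid, each at 50 μg/ml. Where mating failed, alkaline-lysis plasmid extracts were electroporated and selected on ampicillin 50 μg/ml. β-lactam MICs were read by Etest, with and without clavulanic acid.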

**Q.** With GENTAMICIN as the compound, how does the MIC read?
**A.** > 256 µg/mL

tested on: Klebsiella pneumoniae; test: Antimicrobial activity against CTX-M-2 and TEM-1 producing Klebsiella pneumoniae transconjugants/transformants with PFGE pulsotype B by Etest; format: functional; details: not given; in short: as §3

**Q.** CO/N=C(\C(=O)N[C@@H]1C(=O)N2C(C(=O)[O-])=C(C[N+]3(C)CCCC3)CS[C@H]12)c1csc(N)n1 was tested. Which MIC did it give?
**A.** 256 µg/mL (≈ 533 µM)

**Q.** Which MIC does the source give for GENTAMICIN here?
**A.** > 256 µg/mL

tested on: Klebsiella pneumoniae; test: Antimicrobial activity against CTX-M-59 and TEM-1 producing Klebsiella pneumoniae transconjugants/transformants with PFGE pulsotype C by Etest; format: functional; details: not given; in short: as §3

**Q.** GENTAMICIN was tested. Which MIC did it give?
**A.** > 256 µg/mL

tested on: Klebsiella pneumoniae; test: Antimicrobial activity against SHV-5 producing Klebsiella pneumoniae transconjugants/transformants with PFGE pulsotype D by Etest; format: functional; details: not given; in short: as §3

**Q.** How did the MIC turn out when CO/N=C(\C(=O)N[C@@H]1C(=O)N2C(C(=O)[O-])=C(C[N+]3(C)CCCC3)CS[C@H]12)c1csc(N)n1 was run?
**A.** 1.5 µg/mL (≈ 3.12 µM)

**Q.** How did the MIC turn out when GENTAMICIN was run?
**A.** 24 µg/mL

tested on: Klebsiella pneumoniae; test: Antimicrobial activity against CTX-M-59 and TEM-1 producing Klebsiella pneumoniae transconjugants/transformants with PFGE pulsotype E by Etest; format: functional; details: not given; in short: as §3

**Q.** For GENTAMICIN, which MIC is on record?
**A.** > 256 µg/mL

tested on: Klebsiella pneumoniae; test: Antimicrobial activity against CTX-M-2 and TEM-1 producing Klebsiella pneumoniae transconjugants/transformants with PFGE pulsotype F by Etest; format: functional; details: not given; in short: as §3

**Q.** Which MIC does the source give for GENTAMICIN here?
**A.** > 256 µg/mL

tested on: Klebsiella pneumoniae; test: Antimicrobial activity against CTX-M-59 and TEM-1 producing Klebsiella pneumoniae transconjugants/transformants with PFGE pulsotype G by Etest; format: functional; details: not given; in short: as §3

**Q.** GENTAMICIN was tested. Which MIC did it give?
**A.** > 256 µg/mL

tested on: Klebsiella pneumoniae; test: Antimicrobial activity against CTX-M-2 and TEM-1 producing Klebsiella pneumoniae transconjugants/transformants with PFGE pulsotype H by Etest; format: functional; details: not given; in short: as §3

**Q.** Which MIC does the source give for GENTAMICIN here?
**A.** > 256 µg/mL

tested on: Klebsiella pneumoniae; test: Antimicrobial activity against CTX-M-2 and TEM-1 producing Klebsiella pneumoniae transconjugants/transformants with PFGE pulsotype I by Etest; format: functional; details: not given; in short: as §3

**Q.** How did the MIC turn out when GENTAMICIN was run?
**A.** > 256 µg/mL

tested on: Klebsiella pneumoniae; test: Antimicrobial activity against CTX-M-2 and TEM-1 producing Klebsiella pneumoniae transconjugants/transformants with PFGE pulsotype J by Etest; format: functional; details: not given; in short: as §3

**Q.** How did the MIC turn out when GENTAMICIN was run?
**A.** 128 µg/mL
